Measurements from ChEMBL document CHEMBL4014336 (J Med Chem, 2017).
Values after ≈ are worked out from the molar mass of the structure shown.

Tests used:
[1] = test system: Mus musculus; assay: In vivo inhibition of 11beta-HSD1 in po dosed non-fasting diet-induced obese mouse assessed as decrease in corticosterone excursion in plasma pretreated for 60 mins followed by DHC administration measured up to 120 mins by enzyme immunosorbent assay; assay type: functional
Procedure, shortened: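 Nonfasting diet-induced obese male mice, groups of n = 6 matched for body weight; tail bleed at −60 min, then oral vehicle (0.5% Methocel, 0.1% Tween 80 in water) or drug. At 60 min, bleed and oral DHC 10 mg/kg. Bleeds at 30, 60 and 120 min post-DHC. Plasma corticosterone measured by enzyme immunosorbent assay; drug levels in terminal bleed.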

[2] = Metabolic stability in human liver microsomes assessed as UGT-mediated glucuronidation of compound by measuring half life in presence of UDPGA; assay type: ADME
Procedure, shortened: (§1)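 Liver microsomal glucuronidation incubations in the presence of UDPGA; parent half-life determined.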

[3] = test system: Liver; assay: Metabolic stability in rat liver microsomes assessed as parent compound remaining after 10 mins; assay type: ADME, microsome; details: microsomes, 10 min
Procedure, shortened: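 Parent compound remaining after a 10 min incubation with human, mouse or rat liver microsomes.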

[4] = Inhibition of cynomolgus monkey 11beta-HSD2; set-up: species or system Macaca fascicularis
[5] = biological target: 11-beta-hydroxysteroid dehydrogenase type 2 (Mus musculus, UniProt P51661); assay: Inhibition of mouse 11beta-HSD2
11-beta-hydroxysteroid dehydrogenase type 2 (Mus musculus, UniProt P51661), sequence (P51661 whole entry): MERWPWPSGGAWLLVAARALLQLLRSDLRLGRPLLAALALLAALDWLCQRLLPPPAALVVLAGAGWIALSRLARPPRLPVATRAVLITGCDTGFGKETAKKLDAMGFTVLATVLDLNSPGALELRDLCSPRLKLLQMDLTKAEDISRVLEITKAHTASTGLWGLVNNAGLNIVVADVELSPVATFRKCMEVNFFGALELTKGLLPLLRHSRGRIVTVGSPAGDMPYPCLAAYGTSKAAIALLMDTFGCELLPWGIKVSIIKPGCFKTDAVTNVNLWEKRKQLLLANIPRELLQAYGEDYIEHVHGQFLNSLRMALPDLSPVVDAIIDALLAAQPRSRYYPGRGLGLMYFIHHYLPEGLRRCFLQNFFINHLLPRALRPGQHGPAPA

[6] = biological target: 11-beta-hydroxysteroid dehydrogenase type 2 (Rattus norvegicus, UniProt P50233); assay: Inhibition of rat 11beta-HSD2
11-beta-hydroxysteroid dehydrogenase type 2 (Rattus norvegicus, UniProt P50233), sequence (P50233 whole entry): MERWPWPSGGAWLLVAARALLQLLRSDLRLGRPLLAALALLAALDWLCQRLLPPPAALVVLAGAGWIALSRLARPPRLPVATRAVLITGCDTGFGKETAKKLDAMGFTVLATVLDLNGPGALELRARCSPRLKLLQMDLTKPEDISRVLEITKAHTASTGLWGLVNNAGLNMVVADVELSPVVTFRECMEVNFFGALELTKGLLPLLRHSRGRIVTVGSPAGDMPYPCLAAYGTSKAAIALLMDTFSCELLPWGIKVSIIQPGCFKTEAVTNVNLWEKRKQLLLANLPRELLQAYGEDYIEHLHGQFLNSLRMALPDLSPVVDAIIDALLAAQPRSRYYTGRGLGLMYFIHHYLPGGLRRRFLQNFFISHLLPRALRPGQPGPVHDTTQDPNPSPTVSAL

[7] = test system: Rattus norvegicus; assay: Toxicity in rat assessed as hypokalemia at 300 mg/kg for 2 weeks; assay type: organism-based; details: in vivo, 336 h
Procedure, shortened: (§2)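 Exploratory rat toxicology study lasting 2 weeks, with 300 mg/kg as the highest dose given. The study assessed hypokalemia, plasma volume expansion, hypertension and renal toxicity.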

[8] = test system: Rattus norvegicus; assay: Renal toxicity in rat at 300 mg/kg for 2 weeks; assay type: organism-based; details: in vivo, 336 h; procedure, shortened: as §2
[9] = AUC (0 to 24 hrs) in rat at 300 mg/kg; assay type: ADME, organism-based; set-up: dose 300 mg/kg, time < 24 hr; details: in vivo
[10] = biological target: Cytochrome P450 1A2 (Homo sapiens, UniProt P05177); assay: Inhibition of CYP1A2 (unknown origin); assay type: ADME
[11] = biological target: Cytochrome P450 2A6 (Homo sapiens, UniProt P11509); assay: Inhibition of CYP2A6 (unknown origin); assay type: ADME
Cytochrome P450 2A6, sequence (P11509 whole entry): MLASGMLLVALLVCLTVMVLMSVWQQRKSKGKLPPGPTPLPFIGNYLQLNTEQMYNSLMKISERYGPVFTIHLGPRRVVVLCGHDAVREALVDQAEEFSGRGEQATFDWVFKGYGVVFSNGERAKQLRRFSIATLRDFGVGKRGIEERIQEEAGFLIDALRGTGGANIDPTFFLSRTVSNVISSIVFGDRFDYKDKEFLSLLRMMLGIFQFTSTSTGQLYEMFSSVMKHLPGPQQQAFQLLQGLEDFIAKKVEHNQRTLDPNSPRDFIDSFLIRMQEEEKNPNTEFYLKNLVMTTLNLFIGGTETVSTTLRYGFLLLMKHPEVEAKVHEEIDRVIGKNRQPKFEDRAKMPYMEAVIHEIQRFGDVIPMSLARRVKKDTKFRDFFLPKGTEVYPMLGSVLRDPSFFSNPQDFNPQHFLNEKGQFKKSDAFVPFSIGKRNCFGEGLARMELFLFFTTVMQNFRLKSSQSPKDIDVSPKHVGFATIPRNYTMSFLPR

[12] = biological target: Cytochrome P450 2B6 (Homo sapiens, UniProt P20813); assay: Inhibition of CYP2B6 (unknown origin); assay type: ADME
Cytochrome P450 2B6, sequence (P20813 whole entry): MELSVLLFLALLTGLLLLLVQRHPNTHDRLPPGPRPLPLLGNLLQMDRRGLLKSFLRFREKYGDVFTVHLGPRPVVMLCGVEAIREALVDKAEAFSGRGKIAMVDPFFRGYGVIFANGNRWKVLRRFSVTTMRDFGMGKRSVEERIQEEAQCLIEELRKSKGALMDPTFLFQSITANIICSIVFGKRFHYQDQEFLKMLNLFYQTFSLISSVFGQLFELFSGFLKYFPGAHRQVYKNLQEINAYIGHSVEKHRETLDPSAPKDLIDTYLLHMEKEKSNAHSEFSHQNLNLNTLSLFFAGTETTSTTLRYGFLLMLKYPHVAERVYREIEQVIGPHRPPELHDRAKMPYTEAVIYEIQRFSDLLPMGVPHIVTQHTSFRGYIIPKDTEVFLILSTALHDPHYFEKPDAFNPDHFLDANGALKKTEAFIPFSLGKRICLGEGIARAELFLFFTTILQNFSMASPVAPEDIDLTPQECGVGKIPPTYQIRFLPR

[13] = biological target: Cytochrome P450 2C8 (Homo sapiens, UniProt P10632); assay: Inhibition of CYP2C8 (unknown origin); assay type: ADME
Cytochrome P450 2C8, sequence (P10632 whole entry): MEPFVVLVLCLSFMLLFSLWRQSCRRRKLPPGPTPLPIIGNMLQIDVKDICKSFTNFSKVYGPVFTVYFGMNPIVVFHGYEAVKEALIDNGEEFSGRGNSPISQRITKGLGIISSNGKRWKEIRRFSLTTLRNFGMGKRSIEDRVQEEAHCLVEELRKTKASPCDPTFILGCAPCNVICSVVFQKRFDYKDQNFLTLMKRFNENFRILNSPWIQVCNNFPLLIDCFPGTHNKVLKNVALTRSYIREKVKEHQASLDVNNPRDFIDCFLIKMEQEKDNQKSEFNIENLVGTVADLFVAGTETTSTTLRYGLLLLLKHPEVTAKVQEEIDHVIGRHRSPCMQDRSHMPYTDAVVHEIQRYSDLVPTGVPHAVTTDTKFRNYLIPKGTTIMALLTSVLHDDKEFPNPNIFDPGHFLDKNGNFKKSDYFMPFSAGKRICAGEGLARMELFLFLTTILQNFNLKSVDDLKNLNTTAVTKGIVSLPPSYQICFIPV

[14] = biological target: Cytochrome P450 2C19 (Homo sapiens, UniProt P33261); assay: Inhibition of CYP2C19 (unknown origin); assay type: ADME
Cytochrome P450 2C19, sequence (P33261 whole entry): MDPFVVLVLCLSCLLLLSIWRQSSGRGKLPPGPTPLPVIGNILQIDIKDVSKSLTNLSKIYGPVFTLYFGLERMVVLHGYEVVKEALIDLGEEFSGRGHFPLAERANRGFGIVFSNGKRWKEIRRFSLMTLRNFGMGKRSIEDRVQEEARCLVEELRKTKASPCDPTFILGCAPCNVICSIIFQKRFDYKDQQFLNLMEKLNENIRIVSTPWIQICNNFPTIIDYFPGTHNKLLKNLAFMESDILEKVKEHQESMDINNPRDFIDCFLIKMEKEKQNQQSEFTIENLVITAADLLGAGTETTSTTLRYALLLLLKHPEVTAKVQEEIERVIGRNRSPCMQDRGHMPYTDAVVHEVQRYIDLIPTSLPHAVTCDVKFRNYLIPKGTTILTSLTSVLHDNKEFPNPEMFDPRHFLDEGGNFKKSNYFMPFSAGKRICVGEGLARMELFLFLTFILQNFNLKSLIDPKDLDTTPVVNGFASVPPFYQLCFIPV

[15] = biological target: Cytochrome P450 2E1 (Homo sapiens, UniProt P05181); assay: Inhibition of CYP2E1 (unknown origin); assay type: ADME
Cytochrome P450 2E1, sequence (P05181 whole entry): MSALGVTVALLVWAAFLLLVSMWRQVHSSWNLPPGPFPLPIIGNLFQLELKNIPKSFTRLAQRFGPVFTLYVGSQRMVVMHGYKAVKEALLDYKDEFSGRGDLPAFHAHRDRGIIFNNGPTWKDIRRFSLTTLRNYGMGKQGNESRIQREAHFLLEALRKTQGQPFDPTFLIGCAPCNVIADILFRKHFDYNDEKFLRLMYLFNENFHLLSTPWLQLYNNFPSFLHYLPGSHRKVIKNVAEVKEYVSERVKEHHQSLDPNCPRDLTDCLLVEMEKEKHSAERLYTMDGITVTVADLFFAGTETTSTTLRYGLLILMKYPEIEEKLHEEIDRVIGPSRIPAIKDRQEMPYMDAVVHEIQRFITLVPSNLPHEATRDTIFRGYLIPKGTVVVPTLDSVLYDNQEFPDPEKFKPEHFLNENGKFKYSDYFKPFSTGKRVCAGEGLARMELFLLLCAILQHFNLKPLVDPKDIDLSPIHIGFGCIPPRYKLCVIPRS

[16] = biological target: Cytochrome P450 3A4 (Homo sapiens, UniProt P08684); assay: Inhibition of CYP3A4 (unknown origin); assay type: ADME
Cytochrome P450 3A4, sequence (P08684 whole entry): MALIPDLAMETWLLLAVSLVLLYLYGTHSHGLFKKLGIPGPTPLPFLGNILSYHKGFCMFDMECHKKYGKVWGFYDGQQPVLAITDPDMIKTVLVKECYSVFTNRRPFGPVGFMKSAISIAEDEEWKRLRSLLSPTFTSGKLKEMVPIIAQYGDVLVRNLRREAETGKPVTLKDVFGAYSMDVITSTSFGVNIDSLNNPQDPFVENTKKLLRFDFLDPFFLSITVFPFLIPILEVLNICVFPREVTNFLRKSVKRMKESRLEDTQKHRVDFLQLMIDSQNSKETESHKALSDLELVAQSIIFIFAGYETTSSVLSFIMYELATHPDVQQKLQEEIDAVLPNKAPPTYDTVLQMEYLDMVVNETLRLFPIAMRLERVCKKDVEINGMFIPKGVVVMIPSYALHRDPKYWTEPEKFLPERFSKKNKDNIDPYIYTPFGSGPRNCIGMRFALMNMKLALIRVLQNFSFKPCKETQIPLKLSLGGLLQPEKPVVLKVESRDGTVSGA

[17] = biological target: hERG (Homo sapiens, UniProt Q12809); assay: Inhibition of human ERG at 30 uM by patch clamp assay relative to control
hERG, sequence (Q12809 whole entry): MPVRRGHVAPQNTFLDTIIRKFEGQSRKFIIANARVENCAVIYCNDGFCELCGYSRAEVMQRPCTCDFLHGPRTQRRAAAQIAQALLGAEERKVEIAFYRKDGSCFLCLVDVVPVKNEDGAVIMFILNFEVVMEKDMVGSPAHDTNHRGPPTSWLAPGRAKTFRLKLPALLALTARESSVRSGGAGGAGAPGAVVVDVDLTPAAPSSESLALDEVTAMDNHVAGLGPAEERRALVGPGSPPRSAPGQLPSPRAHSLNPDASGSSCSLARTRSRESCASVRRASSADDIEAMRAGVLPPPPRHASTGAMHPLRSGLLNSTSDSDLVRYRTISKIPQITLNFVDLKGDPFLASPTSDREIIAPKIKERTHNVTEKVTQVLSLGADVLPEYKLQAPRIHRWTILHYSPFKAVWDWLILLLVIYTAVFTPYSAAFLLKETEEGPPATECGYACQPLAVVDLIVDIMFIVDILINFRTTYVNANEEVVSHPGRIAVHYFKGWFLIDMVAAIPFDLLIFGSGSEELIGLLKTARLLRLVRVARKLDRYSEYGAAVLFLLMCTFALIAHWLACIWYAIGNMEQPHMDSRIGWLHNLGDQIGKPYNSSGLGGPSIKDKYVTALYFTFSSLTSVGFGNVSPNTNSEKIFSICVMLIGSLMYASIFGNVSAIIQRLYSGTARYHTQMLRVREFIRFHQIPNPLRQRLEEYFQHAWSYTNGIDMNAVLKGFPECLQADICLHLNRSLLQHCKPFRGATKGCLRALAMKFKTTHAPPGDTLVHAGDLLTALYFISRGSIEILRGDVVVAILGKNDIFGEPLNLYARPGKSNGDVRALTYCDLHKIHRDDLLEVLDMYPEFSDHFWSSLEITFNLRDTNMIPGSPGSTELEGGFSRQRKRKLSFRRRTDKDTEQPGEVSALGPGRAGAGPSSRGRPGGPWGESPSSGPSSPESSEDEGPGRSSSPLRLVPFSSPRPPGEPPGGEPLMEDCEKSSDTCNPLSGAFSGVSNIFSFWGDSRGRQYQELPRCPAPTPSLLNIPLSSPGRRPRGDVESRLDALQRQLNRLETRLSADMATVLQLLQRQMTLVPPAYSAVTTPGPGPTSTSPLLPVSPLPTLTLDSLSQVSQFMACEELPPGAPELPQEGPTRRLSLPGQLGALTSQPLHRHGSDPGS
Procedure, shortened: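 hERG channel, patch clamp; percent inhibition at 30 μM.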

[18] = Aqueous solubility of the compound in pH 6.5 solution; assay type: physicochemical; details: pH 6.5, pH 6.5
Procedure, shortened: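 Aqueous solubility measured at pH 6.5.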

[19] = Metabolic stability in cynomolgus monkey liver microsomes assessed as UGT-mediated glucuronidation of compound by measuring half life in presence of UDPGA; assay type: ADME, Macaca fascicularis; procedure, shortened: as §1
[20] = Metabolic stability in rat liver microsomes assessed as UGT-mediated glucuronidation of compound by measuring half life in presence of UDPGA; assay type: ADME; procedure, shortened: as §1
[21] = Volume of distribution at steady state in mouse at 5 mg/kg, iv; assay type: ADME, organism-based; details: in vivo, read-out: Vdss
[22] = Apparent elimination half life in mouse at 5 mg/kg, iv; assay type: ADME, organism-based; details: in vivo, read-out: betat1/2(app) (converted)
[23] = AUC (0 to 24 hrs) in mouse at 5 mg/kg, iv; assay type: ADME, organism-based; set-up: time < 24 hr, dose 5 mg/kg, route intravenous; details: in vivo
[24] = test system: Rattus norvegicus; assay: Volume of distribution at steady state in rat at […], iv; assay type: ADME, organism-based; details: in vivo
[25] = test system: Rattus norvegicus; assay: Apparent elimination half life in rat at […], iv; assay type: ADME, organism-based; details: in vivo
[26] = test system: Rattus norvegicus; assay: MRT in rat at […], iv; assay type: ADME, organism-based; details: in vivo
[27] = AUC (0 to 24 hrs) in rat at […], iv; assay type: ADME, organism-based; set-up: time < 24 hr, dose 7.7 mg/kg, route intravenous; details: in vivo
[28] = Oral bioavailability in rat at 10 mg/kg; assay type: ADME, organism-based; details: in vivo
[29] = MRT in dog at 1 mg/kg, iv; assay type: ADME, organism-based, Canis lupus familiaris; details: in vivo
[30] = AUC (0 to 24 hrs) in dog at 1 mg/kg, iv; assay type: ADME, organism-based, Canis lupus familiaris; set-up: time < 24 hr, dose 1 mg/kg, route intravenous; details: in vivo
[31] = Volume of distribution at steady state in cynomolgus monkey at 1 mg/kg, iv; assay type: ADME, organism-based, Macaca fascicularis; details: in vivo, read-out: Vdss
[32] = Total plasma clearance in cynomolgus monkey at 1 mg/kg, iv; assay type: ADME, organism-based, Macaca fascicularis
[33] = Apparent elimination half life in cynomolgus monkey at 1 mg/kg, iv; assay type: ADME, organism-based, Macaca fascicularis; details: in vivo, read-out: betat1/2(app) (converted)
[34] = MRT in cynomolgus monkey at 1 mg/kg, iv; assay type: ADME, organism-based, Macaca fascicularis; details: in vivo
[35] = AUC (0 to 24 hrs) in cynomolgus monkey at 1 mg/kg, iv; assay type: ADME, organism-based, Macaca fascicularis; set-up: dose 1 mg/kg, time < 24 hr, route intravenous; details: in vivo
[36] = Protein binding in rat plasma; assay type: ADME, cell-free; details: read-out: PPB (converted)
[37] = Protein binding in dog plasma; assay type: ADME, cell-free, Canis lupus familiaris; details: read-out: PPB (converted)
[38] = test system: Mus musculus; assay: In vivo inhibition of 11beta-HSD1 in po dosed non-fasting diet-induced obese mouse assessed as plasma concentration required to show decrease in corticosterone excursion pretreated for 60 mins followed by DHC administration measured up to 120 mins by enzyme immunosorbent assay; assay type: functional, organism-based
Procedure, shortened: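 Nonfasting diet-induced obese male mice, groups of n = 6 matched for body weight. Tail bleed at −60 min, then oral dosing with vehicle (0.5% Methocel, 0.1% Tween 80 in water) or drug. DHC 10 mg/kg given orally 60 min later. Bleeds at 30, 60 and 120 min after DHC. Plasma corticosterone measured by enzyme immunosorbent assay. Drug levels measured in terminal bleed samples.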

[39] = test system: Cynomolgus monkey; assay: In vivo inhibition of 11beta-HSD1 in non-fasting diet-induced obese cynomolgus monkey assessed as decrease in corticosterone excursion in plasma pretreated via oral gavage for 30 mins followed by DHC administration measured up to 60 mins by enzyme immunosorbent assay; assay type: functional; details: Macaca fascicularis
Procedure, shortened: (§3)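 Cynomolgus monkeys given test compound at a predetermined time before the experiment, chosen from its pharmacokinetics. Substrate DHC (rodent substrate, used in place of cortisone) given afterwards. Blood sampled at various times. Design otherwise similar to the mouse DHC challenge.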

[40] = Tmax in non-fasting diet-induced obese cynomolgus monkey administered via oral gavage; assay type: ADME, Macaca fascicularis; details: in vivo
[41] = test system: Cynomolgus monkey; assay: In vivo inhibition of 11beta-HSD1 in non-fasting diet-induced obese cynomolgus monkey assessed as plasma concentration required to show decrease in corticosterone excursion pretreated via oral gavage for 30 mins followed by DHC administration measured up to 60 mins by enzyme immunosorbent assay; assay type: functional, organism-based; details: Macaca fascicularis; procedure, shortened: as §3
[42] = test system: Plasma; assay: Drug metabolism in dog plasma assessed as ketone A formation at 1 mg/kg, iv; assay type: ADME, organism-based, Canis lupus familiaris; details: in vivo
[43] = test system: Cynomolgus monkey; assay: Toxicity in cynomolgus monkey assessed as HPA axis activation by measuring DHEAS level at 1 to 10 mg/kg for 7 days; assay type: organism-based, Macaca fascicularis; details: in vivo, 168 h
[44] = test system: Cynomolgus monkey; assay: Toxicity in cynomolgus monkey assessed as HPA axis activation by measuring DHEA level at 1 to 10 mg/kg for 7 days; assay type: organism-based, Macaca fascicularis; details: in vivo, 168 h

For `O=C(CC1(c2ccccc2)C2CC3CC1CC(C2)C3O)N1CC(O)C1` (stereo in doubt; form 2), the ED50 [1] was 8.6 mg/kg, the half-life [2] was > 3.33 h and the Stability [3] was 67%. The IC50 [4] was 48 µM, the IC50 [5] was 7.9 µM and the IC50 [6] was 3.5 µM. For the same compound, the Activity [7] was “Non-Toxic”, the Activity [8] was “Non-Toxic” and the AUC(0-t) at 24 h [9] was ≤ 650 µM·h. For the same compound, the IC50 [10] was > 40 µM, the IC50 [11] was > 40 µM and the IC50 [12] was > 40 µM. For the same compound, the IC50 [13] was > 40 µM, the IC50 [14] was > 40 µM and the IC50 [15] was > 40 µM. The IC50 [16] was > 40 µM, the inhibition at 30 µM [17] was 10% and the solubility [18] was 1800 µg/mL (≈ 5.27 mM). For the same compound, the half-life [19] was > 3.33 h, the half-life [20] was 0.783 h and the Vd [21] was 2 L/kg. The half-life [22] was 2 h, the AUC(0-t) at 24 h [23] was 5 µM·h and the Vdss [24] was 0.5 L/kg. The betat1/2(app) [25] was 3 h, the MRT [26] was 1.3 h and the AUC(0-t) at 24 h [27] was 6 µM·h. The bioavailability [28] was 20%, the MRT [29] was 3.5 h and the AUC(0-t) at 24 h [30] was 4.6 µM·h. It also gave a Vd [31] of 4.2 L/kg, a clearance [32] of 21.2 mL/min/kg and a half-life [33] of 6 h. The MRT [34] was 3.3 h, the AUC(0-t) at 24 h [35] was 2.3 µM·h and the fraction unbound [36] was 0.35. The fraction unbound [37] was 0.43, the EC50 [38] was 0.85 µM and the ED50 [39] was 0.12 mg/kg. The Tmax [40] was 0.5 h, the EC50 [41] was 0.075 µM and the Drug metabolism [42] was “Metabolite_Detected”. The Activity [43] was “Non-Toxic” and the Activity [44] was “Non-Toxic”.
